Compound activity: PubChem, several laboratories
STAT3 blocker – STAT3 signaling inhibition; U3A cells, IL-6 STAT3-luciferase reporter, luminescence; host cell line lacks STAT1; inhibition, % at 5.5 µM; 0.89% of 190,000 active; AID 862;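 active means inhibition above the mean inhibition across all screened compounds plus 3 SD, cut at about 44% in these data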;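 further: 0% = DMSO only wells and 100% = 100 µM nifuroxazide control wells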
Cl transport mod – KCC2 (human) Cl- transport modulation; Q9H2X9; B-score of Tl+ flux slope (higher = more flux/activation; lower = inhibition) at 10 µM; 2.2% of 190,000 active; KCC2 cells, thallium flux FluoZin-2 fluorescence;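 active means thallium flux slope and its plate-corrected score both differing from the plate sample mean at a set confidence after two filtering rounds, in either direction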;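 further: slope of fluorescence scaled to starting intensity during 10 to 20 s after thallium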
STAT1 inh – reduces IFN-gamma driven STAT1 reporter signal | AID 920 | 0.35% of 200,000 active | NIH 3T3 STAT1-luciferase reporter, luminescence | inhibition, % at 5.5 µM;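 active means inhibition above a set limit, the mean inhibition across all tested compounds plus 3 SD, cut at about 34% in these data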;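 further: 0% = IFN-gamma with DMSO and 100% = IFN-gamma with 300 µM nifuroxazide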
STAT3 act – STAT3 signaling activation | AID 871 | U3A cells, IL-6 STAT3-luciferase reporter, luminescence; 100% = signal with IL-6 EC80 alone | activation (% of control), % at 5.6 µM | 0.91% of 190,000 active;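 active means activation above the screen-wide mean of compound activation plus 3 SD, cut at about 130% in these data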;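 further: 0% = background luminescence of wells with medium and substrate only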
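Material: human STAT1-deficient U3A cells with stable STAT3-luciferase reporter / Probe or stimulus: IL-6 stimulus at 33 ng/mL final / Schedule: 1 h compound pre-exposure, 6 h IL-6 stimulation, 37 °C / Technique: luminescence / Read-out basis: percent of IL-6-only median luminescence / Control set: IL-6-only high control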
STAT1 act – increases IFN-gamma driven STAT1 reporter signal. NIH 3T3 STAT1-luciferase reporter, luminescence; 100% = IFN-gamma alone, no compound. AID 932. 2.6% of 200,000 active. activation (% of control), % at 5.5 µM;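 active means activation above the screen-wide mean activation plus 3 SD, cut at about 130% in these data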;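 further: raw ratio to IFN-gamma control signal so 100% means no change and 0% no light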
HSV augment – HSV replication enhancement. HSV replication augmentation in cells, fold increase. maximum fold increase. 0.005% of 220,000 active; in the data active means maximum fold increase above about 1.5; inconclusive means no clear call, values can overlap the other calls; tested in PC3 cells
The depositor's hits bear a star; i = inactive; ? = inconclusive; · = no result given. Hits are enriched below; roughly 5.5% of the tested compounds scored in any of these assays.

SMILES	STAT3 blocker	Cl transport mod	STAT1 inh	STAT3 act	STAT1 act	HSV augment
CNc1oc(-c2ccc(Cl)cc2)nc1C#N	11	-0.79	-35	92	132*	i
CCN(C)c1ccc(/C=N\n2nnnc2N)cc1	8	-0.93	-44	98	141*	i
CCC(=O)Nc1ccccc1C(=O)OCC(=O)c1ccccc1	11	-0.87	-41	96	138*	i
Cc1ccc(C(=O)c2cc([N+](=O)[O-])ccc2N2CCOCC2)cc1	5	-0.97	3	95	97	i
CC(C)C(=O)Nc1cccc(-c2nc3ccccc3c(=O)o2)c1	20	-1.1	14	84	93	i
CN(C)S(=O)(=O)c1cccc(C(=O)N(Cc2ccc(F)cc2)Cc2ccco2)c1	3	-0.67	8	101	97	i
Cc1ccc(NC(=O)COC(=O)C2CC2)c(Br)c1	4	0.27	-8	98	107	i
Cn1nc([N+](=O)[O-])nc1N1CCOCC1	14	0.21	16	91	86	i
O=C1/C(=C\c2ccccc2)CCc2c1[nH]c1ccccc21	5	·	-46	104	141*	i
COc1cc(/C(C)=N/NC(=O)CSc2nncn2C)ccc1OCc1ccccc1Cl	11	-0.46	-32	91	129*	i
COc1ccccc1-c1coc2cc(OC(=O)/C=C/c3ccccc3)ccc2c1=O	-12	-0.26	-4	111	104	i
CCNC(=S)NNC(=O)c1cc(-c2ccc(OCC)cc2)nc2ccccc12	99*	0.17	86*	14	22	i
CCOC(=O)c1c(NS(=O)(=O)c2cccc(OC)c2)sc2c1CCC2	4	38*	5	100	95	i
CN(CC(CC(=O)Nc1nncs1)c1ccccc1)S(=O)(=O)c1ccc(Br)cc1 (stereo unspecified)	4	0.012	7	104	93	i
Cc1ccc2nc(NC(=O)CSc3nnc(C)c(=O)n3N)sc2c1	2	0.51	-13	100	111	i
Cc1ccc(NC(=O)Nc2ccccc2CC[N+](=O)[O-])cc1	-30	-0.21	-3	133*	102	i
c1ccc(Nc2nc(-c3cccs3)cs2)nc1	8	-0.84	-38	95	136*	i
Nc1ccc2nc(CN3CCOCC3)[nH]c2c1	-3	-0.5	-7	100	106	·
O=C1CCOc2cc(OCc3ccccc3)ccc21	20	-0.44	-21	85	134*	i
O=C(Oc1ccc(NC(=O)c2cc3c(cc2Br)OCO3)cc1)c1ccccc1	·	-0.94	·	·	·	i
CC(=O)Oc1cccc(-c2nc3ccccc3c(=O)o2)c1	-12	-1.7	2	115	97	i
CC(C)c1ccc(NC(=O)c2n[nH]c(=O)c3ccccc23)cc1	8	0.49	-36	96	133*	i
Cc1cccc(-c2nc(CS(=O)CC(=O)NC3CCCC3)c(C)o2)c1 (stereo unspecified)	8	0.031	-6	98	106	i
O=C(CCC(=O)c1cccs1)c1cccs1	18	-0.77	-33	88	130*	i
N#C/C(=C\c1ccc(N2CCCCC2)o1)C(=O)Nc1cccc(Br)c1	-12	0.068	-67	111	160*	?
SMILES	STAT3 blocker	Cl transport mod	STAT1 inh	STAT3 act	STAT1 act	HSV augment
Cc1ccccc1C(=O)NNC(=O)c1ccoc1C	0	0.013	5	101	96	i
O=C(NCc1ccc2c(c1)OCO2)c1ccc(N2C(=O)C3CCCCC3C2=O)cc1 (stereo unspecified)	10	0.13	6	96	94	i
NC(=O)c1ccc(NC(=O)COC(=O)c2c3c(nc4ccccc24)/C(=C\c2cccs2)CCC3)cc1	18	0.93	-7	87	106	i
O=C(c1cc(COc2ccc3ncccc3c2)on1)N1CCC(O)CC1	23	-0.25	12	83	88	·
CC1CCN(c2ccccc2NC(=S)NC(=O)C(C)(C)C)CC1	-2	1.6	2	108	98	i
CCC(=O)Oc1ccc2oc(=O)cc(C)c2c1	-8	-1.6	0	110	100	i
CC(C)(O)C#Cc1ccc(C(=O)NCc2ccccc2F)cc1	-4	0.063	11	101	91	i
O=C(c1cc(F)ccc1F)C1CCCN(C(=O)c2ccc(F)cc2Cl)C1 (stereo unspecified)	12	·	6	93	93	i
